# Results taken from ChEMBL document CHEMBL5523707, “Novel Inhibitory Site Revealed by XAP044 Mode of Action on the Metabotropic Glutamate 7 Receptor Venus Flytrap Domain” (J Med Chem, 2024).
# Calls of active or inactive are those of the source. The calls are words filed in the database; no cut-off is given here.
# Tests used:
# [1] = Agonist activity at rat mGlu7 K233D mutant
# [2] = target: Metabotropic glutamate receptor 4 (Rattus norvegicus, UniProt P31423, R60A); assay: Agonist activity against rat mGlu4 R60A mutant
# Metabotropic glutamate receptor 4 (Rattus norvegicus, UniProt P31423, R60A), sequence (P31423 33-912 R60A limits assumed): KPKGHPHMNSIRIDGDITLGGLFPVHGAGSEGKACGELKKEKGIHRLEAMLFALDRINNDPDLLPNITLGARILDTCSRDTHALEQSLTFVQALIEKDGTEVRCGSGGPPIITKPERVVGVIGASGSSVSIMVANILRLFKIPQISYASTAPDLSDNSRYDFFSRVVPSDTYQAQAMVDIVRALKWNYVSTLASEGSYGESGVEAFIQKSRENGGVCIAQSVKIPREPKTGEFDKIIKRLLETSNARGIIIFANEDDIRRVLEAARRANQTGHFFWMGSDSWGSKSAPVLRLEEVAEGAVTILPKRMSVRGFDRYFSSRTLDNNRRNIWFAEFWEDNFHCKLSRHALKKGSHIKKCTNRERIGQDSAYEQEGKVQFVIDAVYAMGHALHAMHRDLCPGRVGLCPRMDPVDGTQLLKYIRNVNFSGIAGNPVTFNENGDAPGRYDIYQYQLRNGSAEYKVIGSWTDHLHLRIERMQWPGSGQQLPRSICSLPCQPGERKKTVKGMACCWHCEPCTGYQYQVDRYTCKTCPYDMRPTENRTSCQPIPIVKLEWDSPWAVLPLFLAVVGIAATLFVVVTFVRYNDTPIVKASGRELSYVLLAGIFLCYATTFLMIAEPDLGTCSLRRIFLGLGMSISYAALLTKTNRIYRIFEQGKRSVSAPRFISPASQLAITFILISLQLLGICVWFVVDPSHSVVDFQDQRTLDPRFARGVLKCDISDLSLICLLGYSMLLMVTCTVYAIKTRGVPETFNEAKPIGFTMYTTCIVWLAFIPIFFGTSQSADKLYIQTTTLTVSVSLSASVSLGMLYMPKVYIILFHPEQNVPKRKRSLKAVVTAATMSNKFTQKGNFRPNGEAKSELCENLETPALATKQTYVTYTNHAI
# [3] = Agonist activity at rat mGlu7 loop beta10-alpha7 region
# [4] = Agonist activity at rat mGlu7 S229A mutant
# [5] = target: Metabotropic glutamate receptor 4 (Rattus norvegicus, UniProt P31423, R258A); assay: Agonist activity at rat mGlu4 R258A mutant
# [6] = target: Metabotropic glutamate receptor 4 (Rattus norvegicus, UniProt P31423, K74A); assay: Agonist activity against rat mGlu4 K74A mutant
# [7] = target: Metabotropic glutamate receptor 7 (Rattus norvegicus, UniProt P35400, K60A/S160A); assay: Agonist activity at rat mGlu7 K60A/S160A mutant
# [8] = Agonist activity at rat mGlu7 N288A mutant
# [9] = Agonist activity at rat mGlu7 D314A mutant
# [10] = target: Metabotropic glutamate receptor 7 (Rattus norvegicus, UniProt P35400, N74A); assay: Agonist activity at rat mGlu7 N74A mutant
# [11] = target: T1, Metabotropic glutamate receptor 7 (Rattus norvegicus, UniProt P35400); assay: Antagonist activity against LSP4-202-induced rat mGlu7 activation transfected in HEK293 cells co-transfected with chimeric Gqi9 assessed as decrease in LSP4-202 potency by measuring LSP4-202 pEC50 incubated for 24 hrs by IP-one HTRF assay; assay type: functional, cell-based
# T1 sequence (P35400 whole entry): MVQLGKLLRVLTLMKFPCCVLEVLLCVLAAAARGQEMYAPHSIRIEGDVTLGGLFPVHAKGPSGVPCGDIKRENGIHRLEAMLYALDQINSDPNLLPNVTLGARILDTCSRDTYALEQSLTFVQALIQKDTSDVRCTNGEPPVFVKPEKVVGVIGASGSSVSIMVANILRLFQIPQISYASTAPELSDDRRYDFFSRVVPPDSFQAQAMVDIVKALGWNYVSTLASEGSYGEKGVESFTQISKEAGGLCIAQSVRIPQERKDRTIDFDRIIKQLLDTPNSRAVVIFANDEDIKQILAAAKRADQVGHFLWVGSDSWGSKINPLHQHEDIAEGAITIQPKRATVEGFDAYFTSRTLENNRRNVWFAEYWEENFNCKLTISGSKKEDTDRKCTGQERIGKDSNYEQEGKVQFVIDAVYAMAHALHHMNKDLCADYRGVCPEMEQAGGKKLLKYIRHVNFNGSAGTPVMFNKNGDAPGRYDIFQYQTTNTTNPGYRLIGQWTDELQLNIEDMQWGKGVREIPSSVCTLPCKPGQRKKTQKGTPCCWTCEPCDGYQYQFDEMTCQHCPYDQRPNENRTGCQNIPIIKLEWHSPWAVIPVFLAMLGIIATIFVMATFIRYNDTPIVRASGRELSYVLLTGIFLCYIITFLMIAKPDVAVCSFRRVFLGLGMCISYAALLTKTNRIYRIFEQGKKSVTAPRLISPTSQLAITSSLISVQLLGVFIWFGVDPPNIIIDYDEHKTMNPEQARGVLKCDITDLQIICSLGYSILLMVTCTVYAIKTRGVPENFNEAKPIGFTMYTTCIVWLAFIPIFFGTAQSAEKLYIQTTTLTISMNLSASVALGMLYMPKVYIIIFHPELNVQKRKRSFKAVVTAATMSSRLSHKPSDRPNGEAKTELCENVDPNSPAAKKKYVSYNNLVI
# Method in brief: (§1)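 IP-One HTRF IP1 read-out in HEK293 transiently expressing rat mGlu7 plus chimeric Gqα9, 24 h after electroporation. LSP4-2022 concentration-response was tested with derivatives at 30 or 100 µM. Gives pEC50, pEC50/pEC50 control ratio, and max as % of LSP4-2022 maximal effect over basal. Triplicates, n independent experiments; paired t-test.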
# [12] = target: Metabotropic glutamate receptor 4 (Rattus norvegicus, UniProt P31423, S160D); assay: Agonist activity against rat mGlu4 S160D mutant
# [13] = target: T1, Metabotropic glutamate receptor 7; assay: Agonist activity at wild type rat mGlu7; assay type: functional
# Method in brief: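 HEK293 cells were transiently transfected by electroporation with rat mGlu7 plasmid plus chimeric Gqα9 to couple to phospholipase C. They were grown in DMEM with 10% FBS on polyornithine-coated wells at 150 000 cells/well.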
# [14] = target: Metabotropic glutamate receptor 4 (Rattus norvegicus, UniProt P31423); assay: Agonist activity against wild type rat mGlu4; assay type: functional
# [15] = target: Metabotropic glutamate receptor 7 (Rattus norvegicus, UniProt P35400, Q258A); assay: Agonist activity at rat mGlu7 Q258A mutant
# [16] = target: Metabotropic glutamate receptor 7 (Rattus norvegicus, UniProt P35400, K60A); assay: Agonist activity at rat mGlu7 K60A mutant
# Metabotropic glutamate receptor 7 (Rattus norvegicus, UniProt P35400, K60A), sequence (P35400 35-915 K60A limits assumed): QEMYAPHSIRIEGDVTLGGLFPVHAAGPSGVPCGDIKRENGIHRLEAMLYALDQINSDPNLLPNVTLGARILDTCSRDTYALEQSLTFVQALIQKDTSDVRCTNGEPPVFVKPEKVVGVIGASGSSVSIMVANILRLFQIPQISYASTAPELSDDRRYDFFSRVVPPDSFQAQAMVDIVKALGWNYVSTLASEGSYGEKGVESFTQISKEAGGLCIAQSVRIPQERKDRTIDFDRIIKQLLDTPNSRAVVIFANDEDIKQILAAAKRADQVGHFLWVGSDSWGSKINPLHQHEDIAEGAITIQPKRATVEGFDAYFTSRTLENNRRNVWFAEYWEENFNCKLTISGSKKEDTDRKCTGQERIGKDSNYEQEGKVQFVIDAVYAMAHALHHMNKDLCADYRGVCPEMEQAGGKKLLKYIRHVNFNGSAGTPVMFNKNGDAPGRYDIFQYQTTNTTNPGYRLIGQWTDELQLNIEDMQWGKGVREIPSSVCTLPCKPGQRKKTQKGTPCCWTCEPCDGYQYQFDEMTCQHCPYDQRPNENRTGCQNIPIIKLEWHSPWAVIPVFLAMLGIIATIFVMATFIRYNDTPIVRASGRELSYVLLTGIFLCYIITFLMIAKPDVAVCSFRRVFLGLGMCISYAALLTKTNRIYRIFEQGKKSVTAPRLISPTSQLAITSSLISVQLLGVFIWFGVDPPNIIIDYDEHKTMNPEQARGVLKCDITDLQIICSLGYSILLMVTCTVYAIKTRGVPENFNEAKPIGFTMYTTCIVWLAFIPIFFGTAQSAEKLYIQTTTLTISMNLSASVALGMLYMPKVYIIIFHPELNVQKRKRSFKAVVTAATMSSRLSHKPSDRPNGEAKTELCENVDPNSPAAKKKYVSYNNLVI
# [17] = Agonist activity at rat mGlu7 S237A mutant
# [18] = target: Metabotropic glutamate receptor 4 (Rattus norvegicus, UniProt P31423, S160A); assay: Agonist activity against rat mGlu4 S160A mutant
# [19] = Agonist activity at rat mGlu7 N74K/loop 4 region
# [20] = Agonist activity at rat mGlu7 K233A mutant
# [21] = Agonist activity at rat mGlu7 K233S mutant
# [22] = Agonist activity at rat mGlu4 loop beta-10-alpha7 region
# [23] = Agonist activity at rat mGlu4 R258Q/D262/R263 mutant
# [24] = target: Metabotropic glutamate receptor 7 (Rattus norvegicus, UniProt P35400, N74K); assay: Agonist activity at rat mGlu7 N74K mutant
# Metabotropic glutamate receptor 7 (Rattus norvegicus, UniProt P35400, N74K), sequence (P35400 35-915 N74K limits assumed): as the sequence (P35400 35-915 K60A limits assumed) above, with A26K, N40K counted along it
# [25] = Agonist activity at rat mGlu7 Q258R/D262/R263 mutant
# [26] = target: Metabotropic glutamate receptor 7 (Rattus norvegicus, UniProt P35400, S160A); assay: Agonist activity at rat mGlu7 S160A mutant
# [27] = target: T1, Metabotropic glutamate receptor 7; assay: Inhibition of [3H] -LY341495 binding to rat mGlu7 expressed in CHO cell membrane incubated for 30 mins by liquid scintillation analysis
# [28] = Antagonist activity against LSP4-202-induced rat mGlu7 K233D mutant assessed as decrease in LSP4-202 potency by measuring LSP4-202 pEC50
# [29] = Antagonist activity at LSP4-202-induced rat mGlu7 K233S mutant assessed as decrease in LSP4-202 potency by measuring LSP4-202 pEC50
# [30] = species on record: Rattus norvegicus; assay: Ratio of pEC50 for antagonist activity against LSP4-202-induced rat mGlu7 K233A mutant assessed as decrease in LSP4-202 potency to pEC50 for LSP4-202-induced rat mGlu7 K233A mutant; settings: filed as antagonist
# [31] = Antagonist activity against LSP4-202-induced rat mGlu7 K233A mutant assessed as decrease in LSP4-202 potency by measuring LSP4-202 pEC50
# [32] = Antagonist activity against LSP4-202-induced rat mGlu7 […] mutant assessed as decrease in LSP4-202 potency by measuring LSP4-202 pEC50 at 30 uM
# [33] = species on record: Rattus norvegicus; assay: Ratio of pEC50 for antagonist activity against LSP4-202 induced wild type rat mGlu7 assessed as decrease in LSP4-202 potency by measuring LSP4-202 pEC50 at 3 uM to pEC50 for LSP4-202-induced wild type rat mGlu7
# [34] = target: T1, Metabotropic glutamate receptor 7; assay: Antagonist activity against rat mGlu7 activation transfected in HEK293 cells co-transfected with chimeric Gqi9 incubated for 24 hrs in presence of LSP4-2022 by IP-one HTRF assay; assay type: functional, cell-based; settings: read-out: IC50
# Method in brief: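 Inhibition curves were run with increasing inhibitor concentrations against IP1 production by 30 µM LSP4-2022. Rat mGlu7 was co-expressed with Gqα9 in HEK293 and assayed 24 h post-transfection with IP-One HTRF. IC50/pIC50 are means ± sem of independent experiments in triplicates. pIC50 compared to reference by unpaired t-test.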
# [35] = Antagonist activity against LSP4-202-induced rat mGlu7 […] mutant assessed as decrease in LSP4-202 potency by measuring LSP4-202 pEC50 at 10 uM
# [36] = species on record: Rattus norvegicus; assay: Ratio of pEC50 for antagonist activity against LSP4-202-induced wild type rat mGlu7 assessed as decrease in LSP4-202 potency to pEC50 for LSP4-202-induced wild type rat mGlu7; settings: filed as antagonist
# [37] = species on record: Rattus norvegicus; assay: Ratio of pEC50 for antagonist activity against LSP4-202-induced rat mGlu7 S229A mutant assessed as decrease in LSP4-202 potency to pEC50 for LSP4-202-induced rat mGlu7 S229A mutant; settings: filed as antagonist
# [38] = Antagonist activity against LSP4-202-induced rat mGlu7 […] mutant assessed as decrease in LSP4-202 potency by measuring LSP4-202 pEC50 at 100 uM
# [39] = species on record: Rattus norvegicus; assay: Ratio of pEC50 for antagonist activity against LSP4-202-induced rat mGlu7 activation transfected in HEK293 cells co-transfected with chimeric Gqi9 assessed as decrease in LSP4-202 potency to pEC50 for LSP4-202-induced rat mGlu7 activation transfected in HEK293 cells co-transfected with chimeric Gqi9; assay type: cell-based; method in brief: as §1
# [40] = species on record: Rattus norvegicus; assay: Ratio of pEC50 for antagonist activity against LSP4-202 induced wild type rat mGlu7 assessed as decrease in LSP4-202 potency by measuring LSP4-202 pEC50 at 10 uM to pEC50 for LSP4-202-induced wild type rat mGlu7
# [41] = species on record: Rattus norvegicus; assay: Ratio of pEC50 for antagonist activity at LSP4-202-induced rat mGlu7 K233D mutant assessed as decrease in LSP4-202 potency to pEC50 for LSP4-202-induced rat mGlu7 K233D mutant; settings: filed as antagonist
# [42] = Antagonist activity against LSP4-202-induced rat mGlu7 S237A mutant assessed as decrease in LSP4-202 potency by measuring LSP4-202 pEC50
# [43] = species on record: Rattus norvegicus; assay: Ratio of pEC50 for antagonist activity against LSP4-202 induced rat mGlu7 S229A mutant assessed as decrease in LSP4-202 potency by measuring LSP4-202 pEC50 at 30 uM to pEC50 for LSP4-202-induced rat mGlu7 S229A mutant
# [44] = species on record: Rattus norvegicus; assay: Ratio of pEC50 for antagonist activity against LSP4-202-induced rat mGlu7 S237A mutant assessed as decrease in LSP4-202 potency to pEC50 for LSP4-202-induced rat mGlu7 S237A mutant; settings: filed as antagonist
# [45] = target: Metabotropic glutamate receptor 7 (Rattus norvegicus) (UniProt P35400); assay: Non-competitive antagonist activity against rat mGlu7 receptor assessed as decrease in L-AP4 effect at 1 to 100 uM; settings: filed as antagonist, dose 1-100 µM
# Metabotropic glutamate receptor 7 (Rattus norvegicus), sequence (P35400 whole entry): as the sequence (P35400 whole entry) above
# [46] = species on record: Rattus norvegicus; assay: Ratio of pEC50 for antagonist activity against LSP4-202 induced rat mGlu7 S229A mutant assessed as decrease in LSP4-202 potency by measuring LSP4-202 pEC50 at 100 uM to pEC50 for LSP4-202-induced rat mGlu7 S229A mutant
# [47] = target: T1, Metabotropic glutamate receptor 7; assay: Inhibition of [3H] -LY341495 binding to rat mGlu7 expressed in CHO cell membrane incubated for 30 mins in presence of LY341495 by liquid scintillation analysis; assay type: cell membranes
# [48] = species on record: Rattus norvegicus; assay: Ratio of pEC50 for antagonist activity against LSP4-202-induced rat mGlu7 K233S mutant assessed as decrease in LSP4-202 potency to pEC50 for LSP4-202-induced rat mGlu7 K233S mutant; settings: filed as antagonist
# [49] = target: Metabotropic glutamate receptor 7 (Rattus norvegicus) (UniProt P35400); assay: Antagonist activity against LSP4-202-induced rat mGlu7 activation transfected in HEK293 cells co-transfected with chimeric Gqi9 assessed as decrease in LSP4-202 potency by measuring LSP4-202 maximum efficacy at 30 to 100 uM incubated for 24 hrs by IP-one HTRF assay relative to control; assay type: functional, cell-based; settings: filed as antagonist, dose 30-100 µM; method in brief: as §1
# [50] = species on record: Rattus norvegicus; assay: Ratio of pEC50 for antagonist activity against LSP4-202 induced rat mGlu7 S229A mutant assessed as decrease in LSP4-202 potency by measuring LSP4-202 pEC50 at 10 uM to pEC50 for LSP4-202-induced rat mGlu7 S229A mutant
# [51] = Antagonist activity against LSP4-202-induced rat mGlu7 S229A mutant assessed as decrease in LSP4-202 potency by measuring LSP4-202 pEC50
# [52] = species on record: Rattus norvegicus; assay: Ratio of pEC50 for antagonist activity against LSP4-202 induced wild type rat mGlu7 assessed as decrease in LSP4-202 potency by measuring LSP4-202 pEC50 at 30 uM to pEC50 for LSP4-202-induced wild type rat mGlu7
# [53] = species on record: Rattus norvegicus; assay: Ratio of pEC50 for antagonist activity against LSP4-202 induced wild type rat mGlu7 assessed as decrease in LSP4-202 potency by measuring LSP4-202 pEC50 at 1 uM to pEC50 for LSP4-202-induced wild type rat mGlu7
compound,measurement,setting,value
N[C@@H](CCP(=O)(O)C(O)c1ccc(OCC(=O)O)cc1)C(=O)O (stereo partly specified),EC50,[1],155 µM
same,pEC50,[1],3.83
same,EC50,[2],9.07 µM
same,EC50,[3],2180 nM
same,EC50,[4],14.5 µM
same,pEC50,[4],4.96
same,EC50,[5],4.91 µM
same,EC50,[6],24 nM
same,EC50,[7],> 300 µM
same,EC50,[8],49.3 µM
same,EC50,[9],> 1 mM
same,EC50,[10],32 µM
same,EC50,[11],19.5 µM
same,EC50,[12],18.5 µM
same,EC50,[13],21.2 µM
same,EC50,[14],833 nM
same,EC50,[15],18.2 µM
same,EC50,[16],178 µM
same,EC50,[17],18.3 µM
same,pEC50,[17],4.74
same,EC50,[18],26.2 µM
same,EC50,[19],2560 nM
same,EC50,[20],87.7 µM
same,pEC50,[20],4.06
same,EC50,[21],40.9 µM
same,pEC50,[21],4.39
same,EC50,[22],3.68 µM
same,EC50,[23],7 µM
same,EC50,[24],47 µM
same,EC50,[25],13.9 µM
same,EC50,[26],> 300 µM
N[C@](CC1c2ccccc2Oc2ccccc21)(C(=O)O)[C@H]1C[C@@H]1C(=O)O,IC50,[27],190 nM
O=c1c(Oc2ccc(I)cc2)coc2cc(O)ccc12,pEC50,[28],3.56
same,pEC50,[29],4.25
same,Ratio,[30],0.88
same,pEC50,[31],3.58
same,EC50,[32],49.5 µM
same,pEC50,[32],4.32
same,Ratio,[33],0.94
same,IC50,[34],4.33 µM
same,EC50,[35],25 µM
same,pEC50,[35],4.6
same,Ratio,[36],0.83
same,Ratio,[37],1.02
same,EC50,[38],10.9 µM
same,pEC50,[38],4.99
same,Ratio,[39],0.82
same,Ratio,[40],0.91
same,Ratio,[41],0.93
same,pEC50,[42],3.7
same,Ratio,[43],0.9
same,Ratio,[44],0.78
same,Activity,[45],Active
same,Ratio,[46],1
same,IC50,[47],80 nM
same,Ratio,[48],0.88
same,Emax,[49],96.4%
same,Ratio,[50],0.96
same,pEC50,[51],4.99
same,Ratio,[52],0.83
same,Ratio,[53],0.96
